# Measurements as given in ChEMBL document CHEMBL1629691, “Intrapulmonary pharmacokinetics and pharmacodynamics of micafungin in adult lung transplant patients” (Antimicrob Agents Chemother, 2010).
# Numbered stars: 1 amine (or outer) side, 2 acyl side, 3 side chain; on linkers, the order of the positions; unused ones are H or OH. Bridge positions count the residues as written; N and C are the ends. Square brackets hold non-standard residues; d marks the D form. Peptide text beside a SMILES is read from it. * marks the point of attachment. hTyr(3S-OH,4S-OH,3'-OSO3H) = N[C@H](C(=O)O)[C@H](O)[C@@H](O)c1ccc(O)c(OS(=O)(=O)O)c1; Orn(4R-OH,5R-OH) = O=C([C@H](C[C@@H](O)[C@@H](O)N[*:3])N[*:1])[*:2]; Pro(3S-OH,4S-Me) = C[C@H]1CN[C@H](C(=O)O)[C@H]1O; X1 = CCCCCOc1ccc(-c2cc(-c3ccc(C(=O)*)cc3)no2)cc1; Gln(3R-OH) = NC(=O)C[C@@H](O)[C@H](N)C(=O)O; Hyp = O=C(O)[C@@H]1C[C@@H](O)CN1
# What was measured:
# [1] = Drug level in lung transplant recipient invasive aspergillosis patient plasma at 150 mg, iv QD for 4 consecutive days measured after 24 hrs post last dose by HPLC; assay type: ADME, organism-based; conditions: human, read-out: Drug uptake
# Procedure, shortened: (§1)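 150-mg IV micafungin, then bronchoscopy with BAL (20-ml saline aliquots) at the stated time after the dose. Blood was drawn in heparin at the same time. The BAL fluid was spun at 400 × g for 5 min at 4°C; supernatant and cell pellet were frozen at −80°C. Micafungin was measured by solid-phase extraction and C8 HPLC with UV detection at 271.5 nm, using anidulafungin as internal standard.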
# [2] = Tmax in alveolar cells of lung transplant recipient invasive aspergillosis patient at 150 mg, iv QD for 4 consecutive days by HPLC; assay type: ADME, organism-based, Pneumocyte; conditions: human
# Procedure, shortened: (§2)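 150-mg IV dose; BAL at 3, 5, 8, 18 or 24 h after the dose, about 4 subjects per time group. Plasma, ELF and alveolar cell drug was measured by reversed-phase HPLC with UV detection. Values were averaged per time point. Cmax is the highest mean over the five groups; Tmax is the mean dose-to-BAL time of that group.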
# [3] = Ratio of drug level in epithelial lining fluid to plasma in lung transplant recipient invasive aspergillosis patient at 150 mg, iv measured after 5 hrs post last dose; conditions: human
# [4] = Ratio of drug level in epithelial lining fluid to plasma in lung transplant recipient invasive aspergillosis patient at 150 mg, iv QD for 4 consecutive days measured after 3 hrs post last dose; assay type: ADME, organism-based; conditions: human
# [5] = Drug level in alveolar cells of lung transplant recipient invasive aspergillosis patient at 150 mg, iv QD for 4 consecutive days measured after 18 hrs post last dose by HPLC; assay type: ADME, organism-based, Pneumocyte; conditions: human, read-out: Drug uptake; procedure, shortened: as §1
# [6] = Ratio of drug level in epithelial lining fluid to plasma in lung transplant recipient invasive aspergillosis patient at 150 mg, iv QD for 4 consecutive days measured after 8 hrs post last dose; assay type: ADME, organism-based; conditions: human
# Homo sapiens = experiment: Hepatotoxicity in lung transplant recipient invasive aspergillosis patient assessed as total bilirubin level at 150 mg, iv QD for 4 consecutive days measured post last dose; assay type: toxicity, organism-based; conditions: in vivo
# Procedure, shortened: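 Serum creatinine, AST, ALT and total bilirubin were recorded from routine clinical laboratory tests before enrolment and again after BAL, at a mean of 10.7 days after infusion.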
# [7] = Elimination half life in lung transplant recipient invasive aspergillosis patient at 150 mg, iv QD for 4 consecutive days by HPLC; assay type: ADME, organism-based; conditions: human, in vivo, read-out: beta t1/2 (converted)
# Procedure, shortened: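 Plasma micafungin was measured by HPLC after a 150-mg IV dose in lung transplant recipients. The terminal-phase half-life was derived by model-independent (noncompartmental) analysis of plasma concentrations.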
# [8] = Ratio of AUC (0 to 24 hrs) in lung transplant recipient invasive aspergillosis patient alveolar cell to MIC90 for Aspergillus fumigatus; assay type: functional, Pneumocyte
# [9] = Drug level in lung transplant recipient invasive aspergillosis patient plasma at 150 mg, iv QD for 4 consecutive days measured after 18 hrs post last dose by HPLC; assay type: ADME, organism-based; conditions: human, read-out: Drug uptake; procedure, shortened: as §1
# [10] = Clearance in lung transplant recipient invasive aspergillosis patient at 150 mg, iv QD for 4 consecutive days by HPLC; assay type: ADME, organism-based; conditions: human, in vivo
# [11] = Volume of distribution in lung transplant recipient invasive aspergillosis patient at 150 mg, iv QD for 4 consecutive days by HPLC; assay type: ADME, organism-based; conditions: human, in vivo
# [12] = Drug level in epithelial lining fluid of lung transplant recipient invasive aspergillosis patient at 150 mg, iv single dose measured after 5 hrs post dose by HPLC; conditions: human, read-out: Drug uptake
# [13] = Ratio of drug level in alveolar cell to plasma of lung transplant recipient invasive aspergillosis patient at 150 mg, iv QD for 4 consecutive days measured after 3 hrs post last dose; assay type: ADME, organism-based, Pneumocyte; conditions: human, alveolar cells / plasma
# [14] = Drug level in alveolar cells of lung transplant recipient invasive aspergillosis patient at 150 mg, iv QD for 4 consecutive days measured after 5 hrs post last dose by HPLC; assay type: ADME, organism-based, Pneumocyte; conditions: human, read-out: Drug uptake; procedure, shortened: as §1
# [15] = Drug level in lung transplant recipient invasive aspergillosis patient epithelial lining fluid at 150 mg, iv QD for 4 consecutive days measured after 18 hrs post last dose by HPLC; assay type: ADME, organism-based; conditions: human, read-out: Drug uptake; procedure, shortened: as §1
# [16] = Cmax in alveolar cells of lung transplant recipient invasive aspergillosis patient at 150 mg, iv QD for 4 consecutive days by HPLC; assay type: ADME, organism-based, Pneumocyte; set-up: dose 150 mg, route intravenous; conditions: human; procedure, shortened: as §2
# [17] = Ratio of drug level in alveolar cell to plasma of lung transplant recipient invasive aspergillosis patient at 150 mg, iv QD for 4 consecutive days measured after 18 hrs post last dose; assay type: ADME, organism-based, Pneumocyte; conditions: human, alveolar cells / plasma
# [18] = Ratio of drug level in epithelial lining fluid to plasma in lung transplant recipient invasive aspergillosis patient at 150 mg, iv QD for 4 consecutive days measured after 24 hrs post last dose; assay type: ADME, organism-based; conditions: human
# [19] = Drug level in lung transplant recipient invasive aspergillosis patient plasma at 150 mg, iv measured after 5 hrs post last dose by HPLC; conditions: human, read-out: Drug uptake
# [20] = Drug level in alveolar cells of lung transplant recipient invasive aspergillosis patient at 150 mg, iv single dose measured after 5 hrs post dose by HPLC; conditions: human, read-out: Drug uptake
# [21] = Drug level in epithelial lining fluid of lung transplant recipient invasive aspergillosis patient at 150 mg, iv QD for 4 consecutive days measured after 8 hrs post last dose by HPLC; assay type: ADME, organism-based; conditions: human, read-out: Drug uptake; procedure, shortened: as §1
# [22] = AUC (0 to 24 hrs) in alveolar cell of lung transplant recipient invasive aspergillosis patient plasma at 150 mg, iv administered as single dose; assay type: ADME, organism-based, Pneumocyte; set-up: time < 24 hr, dose 150 mg, route intravenous; conditions: human, alveolar cells
# Procedure, shortened: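 Single 150-mg IV dose in adult lung transplant recipients. Plasma, ELF (epithelial lining fluid) and alveolar cell concentrations were measured by HPLC at the time of bronchoscopy. AUC0-24 came from a population model: a linear four-compartment model fit to all compartments, with the plasma two-compartment model used for the plasma profile.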
# [23] = Ratio of fCmax in lung transplant recipient invasive aspergillosis patient plasma to MIC90 for Aspergillus fumigatus; assay type: functional
# [24] = Tmax in lung transplant recipient invasive aspergillosis patient plasma at 150 mg, iv QD for 4 consecutive days by HPLC; assay type: ADME, organism-based; conditions: human; procedure, shortened: as §2
structure (smiles),measurement,setting,value
"CCCCCOc1ccc(-c2cc(-c3ccc(C(=O)N[C@H]4C[C@@H](O)[C@@H](O)NC(=O)[C@@H]5[C@@H](O)[C@@H](C)CN5C(=O)[C@H]([C@H](O)CC(N)=O)NC(=O)[C@H]([C@H](O)[C@@H](O)c5ccc(O)c(OS(=O)(=O)O)c5)NC(=O)[C@@H]5C[C@@H](O)CN5C(=O)[C@H]([C@@H](C)O)NC4=O)cc3)no2)cc1 [MICAFUNGIN] (X1-[Orn(4R-OH,5R-OH)]T[Hyp][hTyr(3S-OH,4S-OH,3'-OSO3H)][Gln(3R-OH)][Pro(3S-OH,4S-Me)]; lactam 1-C)",concentration at 24 h,[1],1570 ng/mL
same,Tmax,[2],17.9 h
same,Kp at 5 h,[3],0.15
same,Kp at 3 h,[4],0.01
same,concentration at 18 h,[5],17400 ng/mL
same,Kp at 8 h,[6],0.01
same,Activity,Homo sapiens,0.74 mg/dL
same,half-life,[7],12.1 h
same,Ratio,[8],13340
same,concentration at 18 h,[9],2380 ng/mL
same,clearance,[10],21.8 mL/min
same,Vd,[11],17.6 L
same,concentration at 5 h,[12],710 ng/mL
same,Kp at 3 h,[13],1.53
same,concentration at 5 h,[14],53300 ng/mL
same,concentration at 18 h,[15],80 ng/mL
same,Cmax,[16],17400 ng/mL
same,Kp at 18 h,[17],7.62
same,Kp at 24 h,[18],1.1
same,concentration at 5 h,[19],4810 ng/mL
same,concentration at 5 h,[20],2840 ng/mL
same,concentration at 8 h,[21],50 ng/mL
same,AUC(0-t) at 24 h,[22],208 µg·h/mL
same,Ratio,[23],3.2
same,Tmax,[24],4 h
